From ChEMBL document CHEMBL4373712, “Bioactivatable Pseudotripeptidization of Cyclic Dipeptides To Increase the Affinity toward Oligopeptide Transporter 1 for Enhanced Oral Absorption: An Application to Cyclo(l-Hyp-l-Ser) (JBP485)” (J Med Chem, 2019)

Columns and labels:
[1] = Half life in pH 6.8 simulated intestinal fluid at 5 mM by HPLC analysis; assay type: ADME
In short: (§1)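 Compound at 5 mM in 0.1 M HCl, pH 4.5 acetate buffer, pH 5.8/6.8/7.2 phosphate buffers, SGF (pH 1.2) and SIF (pH 6.8), prepared per Chinese Pharmacopoeia. Samples taken at 0-20 h and analyzed by HPLC-UV. k = 2.303×slope of log C versus time; t1/2 = 0.693/k.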

[2] = Apparent permeability across human Caco2 cells at 0.5 mM measured after 5 to 60 mins by UPLC-MS/MS analysis; assay type: ADME, cell-based; settings: caco-2, 500 µM
In short: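 Caco-2 cells grown on 0.4 µm transwell inserts; monolayers used only with TEER >300 Ω/cm². Compound at 0.5 mM in apical pH 6.0 HBSS, basolateral pH 7.4 HBSS, 37 °C. Basolateral samples taken at 5, 15, 30, 45 and 60 min. Quantified by UPLC-MS/MS; Papp from steady-state flux, area and initial donor concentration. Three repeats.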

[3] = target: T1, Solute carrier family 15 member 1 (Rattus norvegicus, UniProt P51574); assay: Ratio of compound effect for substrate activity at PEPT1 in Sprague-Dawley rat jejunum assessed as effective permeability in absence of non-metabolized PEPT1 substrate Gly-Sar to compound effect for substrate activity at PEPT1 in Sprague-Dawley rat jejunum assessed as effective permeability in presence of non-metabolized PEPT1 substrate Gly-Sar; assay type: ADME
T1 sequence (P51574 whole entry): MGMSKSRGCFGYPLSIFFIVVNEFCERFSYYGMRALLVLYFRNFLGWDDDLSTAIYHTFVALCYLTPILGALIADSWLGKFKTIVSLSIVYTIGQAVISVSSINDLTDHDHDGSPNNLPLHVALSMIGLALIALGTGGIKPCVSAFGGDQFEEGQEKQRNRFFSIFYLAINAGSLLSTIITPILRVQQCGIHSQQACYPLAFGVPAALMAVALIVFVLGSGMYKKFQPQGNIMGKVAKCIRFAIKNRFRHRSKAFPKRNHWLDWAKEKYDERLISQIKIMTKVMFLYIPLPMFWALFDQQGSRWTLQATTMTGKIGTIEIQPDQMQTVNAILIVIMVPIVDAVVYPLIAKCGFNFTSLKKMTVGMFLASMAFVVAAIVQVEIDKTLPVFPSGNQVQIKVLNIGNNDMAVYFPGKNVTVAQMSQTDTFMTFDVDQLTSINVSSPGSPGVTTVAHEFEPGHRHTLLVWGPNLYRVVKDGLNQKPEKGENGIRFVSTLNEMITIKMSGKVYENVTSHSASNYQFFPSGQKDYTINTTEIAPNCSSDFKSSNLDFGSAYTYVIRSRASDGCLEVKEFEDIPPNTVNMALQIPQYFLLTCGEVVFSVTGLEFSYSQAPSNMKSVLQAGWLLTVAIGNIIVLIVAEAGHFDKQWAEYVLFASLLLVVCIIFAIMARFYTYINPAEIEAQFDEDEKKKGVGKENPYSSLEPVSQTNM

[4] = target: T2, Solute carrier family 22 member 1 (Homo sapiens, UniProt O15245); assay: Substrate activity at OCT1 in human Caco2 cells assessed as protein-mediated drug uptake at 0.5 mM measured after 10 mins in absence of OCT1 substrate metformin by UPLC-MS/MS analysis; assay type: ADME, cell-based; settings: caco-2, 10 min, 500 µM
T2 sequence (O15245 whole entry): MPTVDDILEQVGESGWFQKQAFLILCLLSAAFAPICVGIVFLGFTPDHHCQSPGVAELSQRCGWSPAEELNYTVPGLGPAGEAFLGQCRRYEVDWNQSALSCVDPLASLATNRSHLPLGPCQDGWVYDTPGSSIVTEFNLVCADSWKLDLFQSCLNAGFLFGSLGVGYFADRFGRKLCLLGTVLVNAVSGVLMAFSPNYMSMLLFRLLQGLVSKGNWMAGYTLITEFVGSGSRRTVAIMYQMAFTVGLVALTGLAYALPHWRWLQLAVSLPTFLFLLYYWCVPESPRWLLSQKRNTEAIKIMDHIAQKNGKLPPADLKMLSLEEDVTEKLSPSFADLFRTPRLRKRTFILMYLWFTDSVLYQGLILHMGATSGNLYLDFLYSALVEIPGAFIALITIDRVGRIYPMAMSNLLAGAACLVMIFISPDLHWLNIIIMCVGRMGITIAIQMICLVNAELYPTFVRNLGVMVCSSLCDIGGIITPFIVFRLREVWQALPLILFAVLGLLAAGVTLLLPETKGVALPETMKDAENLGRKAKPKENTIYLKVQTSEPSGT
In short: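 Caco-2 cells in 24-well plates took up 0.5 mM compound for 10 min at 37 °C, with or without 50 mM captopril ([…]) or metformin (OCT1-3 substrate). Cells were washed in ice-cold PBS and homogenised in water; lysate protein was measured and drug assayed by UPLC-MS/MS. n=3.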

[5] = Half life in Sprague-Dawley rat liver homogenates at 5 mM by HPLC analysis; assay type: ADME, tissue-based
In short: (§2)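 Jejunum and liver homogenates from male SD rats in pH 7.4 PBS, adjusted to 200 µg/mL protein, and rat plasma. Each incubated with compound at 5 mM at 37 °C.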

[6] = Half life in Sprague-Dawley rat plasma at 5 mM by HPLC analysis; assay type: ADME, cell-free; in short: as §2
[7] = Half life in pH 6.8 phosphate buffer at 5 mM by HPLC analysis; assay type: physicochemical; in short: as §1
[8] = target: T3, Solute carrier family 15 member 1 (Homo sapiens, UniProt P46059); assay: Substrate activity at PEPT1 in human Caco2 cells assessed as protein-mediated drug uptake at 0.5 mM measured after 10 mins in pH 7.4 HBSS buffer by UPLC-MS/MS analysis; assay type: ADME, cell-based; settings: caco-2, pH 7.4, 10 min, 500 µM
T3 sequence (P46059 whole entry): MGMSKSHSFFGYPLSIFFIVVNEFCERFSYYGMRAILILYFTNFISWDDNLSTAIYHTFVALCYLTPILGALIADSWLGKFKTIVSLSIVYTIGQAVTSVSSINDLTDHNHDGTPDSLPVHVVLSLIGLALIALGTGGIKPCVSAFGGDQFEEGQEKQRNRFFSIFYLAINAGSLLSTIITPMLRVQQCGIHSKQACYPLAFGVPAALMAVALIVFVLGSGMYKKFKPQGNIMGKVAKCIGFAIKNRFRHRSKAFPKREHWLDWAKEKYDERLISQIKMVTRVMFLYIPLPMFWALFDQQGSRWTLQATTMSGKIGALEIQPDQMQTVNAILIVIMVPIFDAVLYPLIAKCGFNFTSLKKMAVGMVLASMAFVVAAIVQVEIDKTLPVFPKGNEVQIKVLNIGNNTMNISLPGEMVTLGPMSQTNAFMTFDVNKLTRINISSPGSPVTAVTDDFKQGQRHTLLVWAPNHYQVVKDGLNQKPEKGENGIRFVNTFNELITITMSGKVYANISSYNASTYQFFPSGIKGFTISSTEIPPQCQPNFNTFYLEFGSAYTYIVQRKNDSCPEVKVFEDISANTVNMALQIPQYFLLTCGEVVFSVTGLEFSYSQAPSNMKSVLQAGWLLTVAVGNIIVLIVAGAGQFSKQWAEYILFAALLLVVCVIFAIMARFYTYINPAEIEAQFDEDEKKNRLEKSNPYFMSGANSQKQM
In short: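 Caco-2 cells incubated 10 min with 0.5 mM compound in HBSS at pH 6.0 or pH 7.4, washed three times in ice-cold PBS pH 7.4, homogenised. Protein by DC assay; drug by UPLC-MS/MS; n=3.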

Compound | half-life at 5000 µM [1] | Papp [2] | Ratio [3] | Drug uptake [4] | half-life at 5000 µM [5] | half-life at 5000 µM [6] | half-life at 5000 µM [7] | Drug uptake [8]
CC(C)[C@H](N)C(=O)OC[C@@H]1NC(=O)[C@@H]2C[C@@H](O)CN2C1=O | 7.9 h | Permeable | 6.8 | Not Active | 0.86 h | 2.9 h | 7.7 h | Not Active
O=C1N[C@@H](CO)C(=O)N2C[C@H](O)C[C@@H]12 | > 20 h | Impermeable | 2.5 | Not Active | > 20 h | > 20 h | > 20 h | Not Active
